Experimental data: ChEMBL document CHEMBL1671805, “Biotin ergopeptide probes for dopamine receptors” (J Med Chem, 2011)
Active and inactive are the calls of the source. No cut-off for these calls is given here.

Assays:
Ovis aries [1] = organism: Ovis aries; assay: Displacement of [3H]-YM09151-2 from dopamine D2 receptor in lamb brain striatum membranes at 25 uM; type: cell membranes; details: Membrane
In short: (§1)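 Lamb striatal membranes (0.5 mg prot/mL) in 50 mM Tris-HCl pH 7.4 with 10 mM MgCl2 were incubated 2 h at 22 C. Radioligand was 0.9 nM [3H]-SCH23390 (D1) or 0.7 nM [3H]-YM09151-2 (D2). Screens used 25 μM compound; competition used increasing concentrations. Nonspecific binding was taken with 10 μM SCH23390 (D1) or raclopride (D2). Bound ligand was filtered and counted. KD values came from a two-state dimer receptor model fit.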

Ovis aries [2] = organism: Ovis aries; assay: Displacement of [3H]-SCH23390 from dopamine D1 receptor in lamb brain striatum membranes at 25 uM; type: cell membranes; details: Membrane; in short: as §1
[3] = Displacement of [3H]-SCH23390 from dopamine D1 receptor high binding affinity site in lamb brain striatum membranes at 25 uM; type: cell membranes, Ovis aries, Membrane; in short: as §1
[4] = Displacement of [3H]-SCH23390 from dopamine D1 receptor low binding affinity site in lamb brain striatum membranes at 25 uM; type: cell membranes, Ovis aries, Membrane; in short: as §1
[5] = Displacement of [3H]-YM09151-2 from dopamine D2 receptor low binding affinity site in lamb brain striatum membranes at 25 uM; type: cell membranes, Ovis aries, Membrane; in short: as §1
[6] = Displacement of [3H]-YM09151-2 from dopamine D2 receptor high binding affinity site in lamb brain striatum membranes at 25 uM; type: cell membranes, Ovis aries, Membrane; in short: as §1
[7] = target: Adenosine receptor A2a (Homo sapiens) (UniProt P29274); assay: Displacement of [3H]-ZM241385 from adenosine A2A receptor at 25 uM
In short: (§2)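 Membranes were incubated with 25 μM compound for 2 h at 22 C in 50 mM Tris-HCl pH 7.4 with 10 mM MgCl2 and 0.2 U/mL ADA. Radioligand was 1.0 nM [3H]-R-PIA (A1) or 1.6 nM [3H]ZM241385 (A2A). Nonspecific binding was taken with 10 μM DPCPX (A1) or ZM241385 (A2A). Separation was by GF/C filtration, then scintillation counting.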

[8] = target: T1, Adenosine receptor A1 (Homo sapiens) (UniProt P30542); assay: Displacement of [3H]-R-PIA from adenosine A1 receptor at 25 uM; in short: as §2
T1 sequence (whole entry): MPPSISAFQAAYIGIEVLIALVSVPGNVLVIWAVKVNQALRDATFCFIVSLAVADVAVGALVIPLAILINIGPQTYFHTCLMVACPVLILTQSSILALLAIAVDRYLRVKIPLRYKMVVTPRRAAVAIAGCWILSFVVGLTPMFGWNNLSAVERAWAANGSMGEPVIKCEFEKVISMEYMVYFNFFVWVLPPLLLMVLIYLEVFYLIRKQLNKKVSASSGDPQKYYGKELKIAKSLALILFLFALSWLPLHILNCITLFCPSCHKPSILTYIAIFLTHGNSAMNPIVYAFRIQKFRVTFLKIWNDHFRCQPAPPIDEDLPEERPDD

Adenosine receptor A2a (Homo sapiens), sequence (P29274 whole entry): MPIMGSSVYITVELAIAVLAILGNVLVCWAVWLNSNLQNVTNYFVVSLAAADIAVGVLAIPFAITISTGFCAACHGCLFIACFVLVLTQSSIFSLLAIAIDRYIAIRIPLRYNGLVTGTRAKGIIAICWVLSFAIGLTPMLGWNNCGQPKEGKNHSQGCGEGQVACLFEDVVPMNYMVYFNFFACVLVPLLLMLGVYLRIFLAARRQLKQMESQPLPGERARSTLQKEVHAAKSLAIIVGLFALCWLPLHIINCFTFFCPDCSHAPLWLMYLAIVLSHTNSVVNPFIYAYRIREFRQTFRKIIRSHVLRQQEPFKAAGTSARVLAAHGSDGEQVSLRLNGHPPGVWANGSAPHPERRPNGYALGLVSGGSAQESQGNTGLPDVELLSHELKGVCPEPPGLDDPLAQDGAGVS

SMILES	Activity (Ovis aries [1])	Activity (Ovis aries [2])	other results
CC(=O)N[C@@H](CCCCNC(=O)CCCC(=O)NCCNC(=O)C1CCCN(C(=O)[C@H](Cc2ccc(F)cc2)NC(=O)[C@H](Cc2ccc([N+](=O)[O-])cc2)NC(=O)[C@@H]2C=C3c4cccc5[nH]cc(c45)C[C@H]3N(C)C2)C1)C(N)=O (stereo not given in full)	Active		
CC(=O)N[C@@H](CCC(=O)NCCCCCCNC(=O)[C@@H]1CCCN1C(=O)[C@H](Cc1ccc([N+](=O)[O-])cc1)NC(=O)[C@@H](NC(=O)[C@@H]1C=C2c3cccc4[nH]cc(c34)C[C@H]2N(C)C1)C(C)C)C(N)=O	Active	Active	
CC(=O)N[C@@H](CCC(=O)Nc1ccc(Sc2ccc(NC(=O)C3CCCN(C(=O)[C@H](Cc4ccc(F)cc4)NC(=O)[C@H](Cc4ccc([N+](=O)[O-])cc4)NC(=O)[C@@H]4C=C5c6cccc7[nH]cc(c67)C[C@H]5N(C)C4)C3)cc2)cc1)C(N)=O (stereo not given in full)	Active		
CC(=O)N[C@@H](CCCCNC(=O)[C@@H](CCCCN)NC(=O)[C@@H]1CCCN1C(=O)[C@H](Cc1ccc([N+](=O)[O-])cc1)NC(=O)[C@@H](NC(=O)[C@@H]1C=C2c3cccc4[nH]cc(c34)C[C@H]2N(C)C1)C(C)C)C(N)=O	Active		
CC(=O)N[C@@H](CCCCNC(=O)c1ccc(-c2ccc(C(=O)NCCNC(=O)C3CCCN(C(=O)[C@H](Cc4ccc(F)cc4)NC(=O)[C@H](Cc4ccc([N+](=O)[O-])cc4)NC(=O)[C@@H]4C=C5c6cccc7[nH]cc(c67)C[C@H]5N(C)C4)C3)cc2)cc1)C(N)=O (stereo not given in full)	Active		
CC(=O)N[C@@H](CCCCNC(=O)c1ccc(C(=O)c2ccc(C(=O)NCCNC(=O)C3CCCN(C(=O)[C@H](Cc4ccc(F)cc4)NC(=O)[C@H](Cc4ccc([N+](=O)[O-])cc4)NC(=O)[C@@H]4C=C5c6cccc7[nH]cc(c67)C[C@H]5N(C)C4)C3)cc2)cc1)C(N)=O (stereo not given in full)	Active		
CC(=O)N[C@@H](CCCCNC(=O)C1CCCN(C(=O)[C@H](Cc2ccc(F)cc2)NC(=O)[C@H](Cc2ccc([N+](=O)[O-])cc2)NC(=O)[C@@H]2C=C3c4cccc5[nH]cc(c45)C[C@H]3N(C)C2)C1)C(N)=O (stereo not given in full)	Active		
CC(=O)N[C@@H](CCCCNC(=O)CCC(=O)NCCNC(=O)[C@@H]1CCCN1C(=O)[C@H](Cc1ccc([N+](=O)[O-])cc1)NC(=O)[C@@H](NC(=O)[C@@H]1C=C2c3cccc4[nH]cc(c34)C[C@H]2N(C)C1)C(C)C)C(N)=O	Active		
CC(=O)N[C@@H](CCC(=O)Nc1ccc(-c2ccc(NC(=O)[C@@H]3CCCN3C(=O)[C@H](Cc3ccc([N+](=O)[O-])cc3)NC(=O)[C@@H](NC(=O)[C@@H]3C=C4c5cccc6[nH]cc(c56)C[C@H]4N(C)C3)C(C)C)cc2)cc1)C(N)=O	Active		
CC(C)[C@H](NC(=O)[C@@H]1C=C2c3cccc4[nH]cc(c34)C[C@H]2N(C)C1)C(=O)N[C@@H](Cc1ccc([N+](=O)[O-])cc1)C(=O)N1CCC[C@H]1C(=O)NCCCCCC(=O)NCCCC[C@H](NC(=O)CCCC[C@H]1SC[C@H]2NC(=O)N[C@H]21)C(N)=O			Kd [3]: 107 nM; Kd [4]: 3200 nM; Kd [5]: 7000 nM; Kd [6]: 260 nM
CC(=O)N[C@@H](CCC(=O)NCCNC(=O)[C@@H]1CCCN1C(=O)[C@H](Cc1ccc([N+](=O)[O-])cc1)NC(=O)[C@@H](NC(=O)[C@@H]1C=C2c3cccc4[nH]cc(c34)C[C@H]2N(C)C1)C(C)C)C(N)=O	Active	Active	
CC(=O)N[C@@H](CCCCNC(=O)CCCCCNC(=O)C1CCCN(C(=O)[C@H](Cc2ccc(F)cc2)NC(=O)[C@H](Cc2ccc([N+](=O)[O-])cc2)NC(=O)[C@@H]2C=C3c4cccc5[nH]cc(c45)C[C@H]3N(C)C2)C1)C(N)=O (stereo not given in full)			Activity [7]: Active; Activity [8]: Active
CC(=O)N[C@@H](CCCCNC(=O)[C@H](N)CCCCNC(=O)[C@@H]1CCCN1C(=O)[C@H](Cc1ccc([N+](=O)[O-])cc1)NC(=O)[C@@H](NC(=O)[C@@H]1C=C2c3cccc4[nH]cc(c34)C[C@H]2N(C)C1)C(C)C)C(N)=O	Active	inactive	
CC(=O)N[C@@H](CCCCNC(=O)[C@@H](CCCCNC(=O)[C@@H]1CCCN1C(=O)[C@H](Cc1ccc([N+](=O)[O-])cc1)NC(=O)[C@@H](NC(=O)[C@@H]1C=C2c3cccc4[nH]cc(c34)C[C@H]2N(C)C1)C(C)C)NC(C)=O)C(N)=O		Active	Activity [7]: Active; Activity [8]: Active
CC(=O)N[C@@H](CCCCNC(=O)CCCCCNC(=O)[C@@H]1CCCN1C(=O)[C@H](Cc1ccc([N+](=O)[O-])cc1)NC(=O)[C@@H](NC(=O)[C@@H]1C=C2c3cccc4[nH]cc(c34)C[C@H]2N(C)C1)C(C)C)C(N)=O		Active	Activity [8]: Active
CC(=O)N[C@@H](CCCCNC(=O)[C@@H](CCCCNC(=O)C1CCCN(C(=O)[C@H](Cc2ccc(F)cc2)NC(=O)[C@H](Cc2ccc([N+](=O)[O-])cc2)NC(=O)[C@@H]2C=C3c4cccc5[nH]cc(c45)C[C@H]3N(C)C2)C1)NC(C)=O)C(N)=O (stereo not given in full)	Active		Activity [7]: Active; Activity [8]: Active
CC(=O)N[C@@H](CCCCNC(=O)[C@@H]1CCCN1C(=O)[C@H](Cc1ccc([N+](=O)[O-])cc1)NC(=O)[C@@H](NC(=O)[C@@H]1C=C2c3cccc4[nH]cc(c34)C[C@H]2N(C)C1)C(C)C)C(N)=O	Active	Active	
CC(=O)N[C@@H](CCC(=O)Nc1ccc(-c2ccc(NC(=O)C3CCCN(C(=O)[C@H](Cc4ccc(F)cc4)NC(=O)[C@H](Cc4ccc([N+](=O)[O-])cc4)NC(=O)[C@@H]4C=C5c6cccc7[nH]cc(c67)C[C@H]5N(C)C4)C3)cc2)cc1)C(N)=O (stereo not given in full)	Active		
CC(=O)N[C@@H](CCCCNC(=O)[C@@H]1CCCN1C(=O)[C@H](Cc1ccc([N+](=O)[O-])cc1)NC(=O)[C@@H](NC(=O)[C@@H]1C=C2c3cccc4[nH]cc(c34)C[C@H]2N(C)C1)C(C)C)C(=O)NCCCC[C@H](NC(=O)CCCC[C@H]1SC[C@H]2NC(=O)N[C@H]21)C(N)=O			Kd [3]: 2100 nM; Kd [4]: > 50000 nM; Kd [5]: 23000 nM; Kd [6]: 2000 nM
